This is an account of results in ChEMBL document CHEMBL1926658, “The design, synthesis and biological evaluations of C-6 or C-7 substituted 2-hydroxyisoquinoline-1,3-diones as inhibitors of hepatitis C virus” (Bioorg Med Chem, 2012).

The subject of series [1] is Hepatitis C virus. Kind of series: Antiviral activity against HCV genotype 1b infected in human HuH7 cells assessed as reduction in luciferase activity at 10 uM after 3 days. Also on record: scale not given: the % may be the effect or the level left. The class given is functional, Hepacivirus hominis, Huh-7. In outline: (§1)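 Huh-7/HCV1b-Rluc genotype 1b replicon cells plated at 6 × 10³/well without G418; next day compound in DMSO added, 37 °C/5% CO₂ for 3 days. Live-cell renilla luciferase substrate (1:1000) added, luminescence read immediately. Triplicates, ≥2 independent runs. Single-point tests at 10 µM with ribavirin (10 µM) and 2'-C-methyl adenosine (500 nM) controls; EC₅₀ from eight serial dilutions versus vehicle.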

The nature of series [2]: Cytotoxicity against human HuH7 cells infected with HCV1b assessed as cell viability at 10 uM after 3 days by MTS assay. As to conditions: read-out: Activity. The class given is cell-based, Huh-7. Summed up: (§2)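 Replicon cells (Huh-7/HCV1b-Rluc) seeded at 6 × 10³/well minus G418, then exposed next day to compound in DMSO for three days at 37 °C/5% CO₂. Viability read with MTS reagent (CellTiter 96 AQueous One) by absorbance at […]. CC₅₀ taken as concentration reducing proliferation by 50%, fitted from eight serial dilutions against vehicle-treated cells.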
In general terms: Tetrazolium dyes change colour on reduction, which living cells bring about.

The subject of series [3] is Hepatitis C virus. The series is described as follows: Inhibition of recombinant HCV genotype 1b NS5B polymerase activity after 3 hrs by scintillation proximity assay. On the set-up: species or system Hepatitis C virus subtype 1b. Summed up:
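Started with 450 nM oligo-U12 primer, 30 nM UTP, 75 nM poly(A) template and ³H-UTP; 3 h at room temperature, scintillation proximity read-out. Duplicates, ≥2 repeats; IC₅₀ from eight serial dilutions.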

The test system of series [4] is Hepatitis C virus. Kind of series: Antiviral activity against HCV genotype 1b infected in human HuH7 cells after 3 days by renilla luciferase reporter assay. The series is classed as functional, organism-based, Hepacivirus hominis. As to conditions: Huh-7, 72 h. In outline: as §1
For orientation: In a reporter assay the amount or activity of a reporter protein is the signal.

Series [5] in a line: Cytotoxicity against human HuH7 cells infected with HCV1b after 3 days by MTS assay. The series is classed as cell-based, Huh-7. In outline: as §2
Series [6] is described as follows: Therapeutic index, ratio of CC50 for human HuH7 cells infected with HCV1b to EC50 for HCV genotype 1b. The series is classed as cell-based, Huh-7. The note with it: read-out: Ratio CC50/EC50. Summed up:
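Index computed as CC₅₀/EC₅₀, both values from 3-day assays in Huh-7/HCV1b-Rluc replicon cells: EC₅₀ from renilla luciferase signal, CC₅₀ from MTS absorbance at 450 nm, each fitted from eight serial dilutions against vehicle.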

A short description of series [7]: Inhibition of HCV NS5b RNA-dependent RNA polymerase. Also on record: species or system Hepacivirus hominis.

Take `O=C1Cc2ccc(-c3ccco3)cc2C(=O)N1O`: the Activity in series [1] is recorded as 51%. In addition, the viability at 72 h, 10 µM in series [2] was found to be 21%. In series [3], the IC50 (in general, the concentration needed to halve the response being measured) is 18 µM.

Consider `O=C1Cc2ccc(-c3cccs3)cc2C(=O)N1O`, for which the Activity in series [1] worked out at 99%. In series [2], the viability at 72 h, 10 µM was found to be 21%.

With `O=C1Cc2ccc(-c3ccc(F)c(F)c3)cc2C(=O)N1O`, the Activity in series [1] turned out to be 100%. Moreover, the viability at 72 h, 10 µM in series [2] was 33%.

With `O=C1Cc2ccc(-c3ccc(F)c(Cl)c3)cc2C(=O)N1O`, the Activity in series [1] stood at 30%. Further, the viability at 72 h, 10 µM in series [2] came to 83%. The IC50 in series [3] stood at 7.1 µM.

As for `COc1cccc(-c2ccc3c(c2)C(=O)N(O)C(=O)C3)c1`, the Activity in series [1] was determined as 54%. Also, the viability at 72 h, 10 µM in series [2] is 37%.

Turning to `O=C1Cc2ccc(-c3cc4ccccc4o3)cc2C(=O)N1O`, the Activity in series [1] worked out at 83%. Also, the viability at 72 h, 10 µM in series [2] came out at 33%.

Turning to `O=C1Cc2cc(-c3ccco3)ccc2C(=O)N1O`, the Activity in series [1] amounted to 89%. Besides, in series [2], the viability at 72 h, 10 µM stood at 96%. Moreover, the EC50 (commonly the concentration giving half of the maximal effect) in series [4] is 1.9 µM. For the same molecule, the CC50 (usually the concentration at which the toxic effect on the cells reaches its halfway point) at 72 h in series [5] amounted to 13 µM. The selectivity ratio in series [6] was 6.8. In series [3], the IC50 was found to be 1.3 µM.

`Cc1ccc(-c2ccc3c(c2)CC(=O)N(O)C3=O)o1`: in series [1], the Activity came out at 76%. Moreover, the viability at 72 h, 10 µM in series [2] was found to be 87%. In series [4], this molecule yielded an EC50 of 4.3 µM. The molecule further came in with a CC50 at 72 h in series [5] of 11 µM. Besides, the selectivity ratio in series [6] amounted to 2.6. In series [3], the IC50 came to 18 µM.

On to `O=C1Cc2cc(-c3ccoc3)ccc2C(=O)N1O`, for which the Activity in series [1] is 100%. In addition, the viability at 72 h, 10 µM in series [2] is 52%. Besides, the IC50 in series [3] was 11 µM.

As for `O=C1Cc2cc(-c3cccc4c3oc3ccccc34)ccc2C(=O)N1O`, the Activity in series [1] is 98%. The viability at 72 h, 10 µM in series [2] came out at 28%.

As to `O=C1Cc2cc(-c3cc4ccccc4o3)ccc2C(=O)N1O`, the Activity in series [1] is 73%. For the same molecule, the viability at 72 h, 10 µM in series [2] is 46%.

For the molecule `O=C1Cc2cc(-c3cccs3)ccc2C(=O)N1O`, the Activity in series [1] came out at 93%. Moreover, the viability at 72 h, 10 µM in series [2] came to 100%. The same molecule displayed an EC50 in series [4] of 1.7 µM. In addition, in series [5], half-maximal cytotoxicity (CC50 at 72 h) was put at 18 µM. In addition, the selectivity ratio in series [6] turned out to be 11. Besides, the IC50 in series [3] stood at 7.3 µM.

As for `O=C1Cc2cc(-c3ccsc3)ccc2C(=O)N1O`, the Activity in series [1] came to 72%. The viability at 72 h, 10 µM in series [2] is 100%. The same molecule gave an EC50 in series [4] of 44 µM. In addition, in series [5], the midpoint of cytotoxicity, the CC50 at 72 h, lay at 98 µM. In series [6], the selectivity ratio worked out at 2.2. The IC50 in series [3] came out at 9 µM.

For `O=C1Cc2cc(-c3csc4ccccc34)ccc2C(=O)N1O`, the Activity in series [1] came to 95%. For the same molecule, the viability at 72 h, 10 µM in series [2] was found to be 34%.

For the molecule `O=C1Cc2cc(-c3cccc4c3sc3ccccc34)ccc2C(=O)N1O`, the Activity in series [1] turned out to be 95%. Moreover, the viability at 72 h, 10 µM in series [2] was determined as 32%.

As to `O=C1Cc2cc(-c3ccc4c(c3)OCO4)ccc2C(=O)N1O`, in series [1], the Activity is 28%. Also, the viability at 72 h, 10 µM in series [2] stood at 79%.

In the case of `O=C1Cc2cc(-c3ccc(C(F)(F)F)cc3)ccc2C(=O)N1O`, the Activity in series [1] is listed as 93%. Also, in series [2], the viability at 72 h, 10 µM was determined as 29%.

On to `O=C1Cc2cc(-c3ccc(F)cc3)ccc2C(=O)N1O`, for which the Activity in series [1] is 73%. Besides, the viability at 72 h, 10 µM in series [2] was 90%. The molecule also gave a half-maximal effective concentration (EC50) in series [4] of 9.6 µM. This molecule had a CC50 at 72 h in series [5] of 11 µM. Besides, the selectivity ratio in series [6] worked out at 1.2. Also, in series [3], the IC50 amounted to 20 µM.

With `O=C1Cc2cc(-c3ccc(F)c(F)c3)ccc2C(=O)N1O`, the Activity in series [1] is 78%. In addition, the viability at 72 h, 10 µM in series [2] came out at 34%.

For the molecule `O=C1Cc2cc(-c3cccc(-c4ccccc4)c3)ccc2C(=O)N1O`, the Activity in series [1] worked out at 95%. Moreover, the viability at 72 h, 10 µM in series [2] stood at 23%.

Regarding `CS(=O)(=O)c1ccc(-c2ccc3c(c2)CC(=O)N(O)C3=O)cc1`, the Activity in series [1] is listed as 3%. Further, the viability at 72 h, 10 µM in series [2] stood at 100%.

As for `N#Cc1cc(COc2cccc(C(=O)/C=C(\O)C(=O)O)c2)c(Cl)cc1Cl`, the 50% inhibitory concentration (IC50) in series [3] was 0.015 µM; in series [7] it was 0.045 µM.

As for `O=C1Cc2ccc(I)cc2C(=O)N1O`, the Activity in series [1] stood at 79%. The viability at 72 h, 10 µM in series [2] came to 86%. The EC50 in series [4] turned out to be 3.9 µM. For the same molecule, it took 27 µM to reach half-maximal cytotoxicity in series [5] (CC50 at 72 h). Besides, the selectivity ratio in series [6] was 6.9. Further, the IC50 in series [3] came out at 15 µM.

`C[C@@]1(O)[C@H](O)[C@@H](CO)O[C@H]1n1cnc2c(N)ncnc21` yielded a CC50 at 72 h in series [5] of 55 µM. Further, the selectivity ratio in series [6] is 270.

Molecule `NC(=O)c1ncn([C@@H]2O[C@H](CO)[C@@H](O)[C@H]2O)n1` [RIBAVIRIN] gave a half-maximal effective concentration (EC50) in series [4] of 14 µM. In series [5], this molecule registered a 50% cytotoxic concentration (CC50) at 72 h of 32 µM. In addition, in series [6], the selectivity ratio was 2.3.
